Sampled rows, rich in hits. Any-hit rate of the full collection: about 1.4%.
Efflux pump inh = antifungal efflux pump inhibition, Nile Red retention; S. cerevisiae Candida pump triplex; inhibition, % at 10 µM; hit rate 0.44% among 330,000; AID 485275;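 active means plate passing quality check with inhibition over a set limit, or well fluorescence over plate mean plus 4 SD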;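 further: Nile Red retained in pooled yeast measured as flow cytometry median fluorescence; 0% = buffer negative control and 100% = Enniatin B positive control; higher means more Nile Red kept so more efflux inhibition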
TbMetRS inhib = Trypanosoma brucei MetRS inhibition | purified T. brucei MetRS, ATP depletion, Kinase-Glo luminescence | inhibition, % at 11.9 µM | hit rate 0.4% among 360,000 | AID 624268;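 active means inhibition above a per-plate cutoff of the control wells' mean inhibition plus 3 SD, cut at about 5.5% in these data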;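 further: 0% = DMSO wells median and 100% = median of wells with control inhibitor compound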
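Test system – parasite MetRS enzyme · Reagent – substrates ATP, L-methionine and bulk Escherichia coli tRNA · Doses – 11.9 µM compound single dose, 0.9% DMSO · Times – 15 min enzyme-compound preincubation, 2 h reaction, 10 min detection, 25 °C · Signal – Kinase-Glo luminescence, ATP depletion format · Controls – DMSO-only wells as low control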
IDE act = IDE (human) activation, cell-based; activation, % at 5.96 µM; hit rate 0.073% among 340,000; P14735; HEK cells, FAbeta-B cleavage, fluorescence polarization; 0% vehicle, 100% cell-free pure enzyme wells;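 active means activation above the mean of all tested compounds plus 3 SD, set per screening campaign, cut at about 17% in these data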
Yeast superoxide = yeast age-related superoxide inhibition as caloric restriction mimetic; S. cerevisiae aged cells, superoxide DHE fluorescence; hits give low values; superoxide response (% of plate mean), % at 10 µM; AID 2690; hit rate 0.18% among 330,000;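 active means superoxide response under a set limit, about three screen SD below normal, cut at about 65% in these data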;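 further: yeast aged for seven days with compound at 30 °C before DHE staining; 100% = average MFI of all compound-treated wells on the plate with controls excluded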
HDAC3 inh = human HDAC3 inhibition | hit rate 0.15% among 320,000 | inhibition, % at 8.3 µM | recombinant HDAC3, fluorogenic peptide/trypsin coupled, fluorescence; in the data active means inhibition above about 26%, passing the limit was not always enough
IDE cell inh = inhibits human insulin-degrading enzyme in HEK cells; P14735; FAbetaB cleavage, fluorescence polarization; inhibition, % at 5.59 µM; hit rate 0.41% among 320,000; AID 434962;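 active means percent inhibition above the average of all tested compounds plus 3 SD, set per screening campaign, cut at about 16% in these data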;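 further: IDE supplied by intact live HEK cells; FP after avidin binding of uncleaved biotin substrate so inhibition keeps polarization high; 0% = DMSO wells and 100% = 60 µM reference IDE inhibitor Ii1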
TbMetRS confirm = Trypanosoma brucei MetRS inhibition confirmed. T. brucei MetRS enzyme, luminescence (ATP depletion). shares compounds with TbMetRS inhib. hit rate 93% among 1,400. inhibition, % at 11.9 µM; in the data active means inhibition above about 7%
Jurkat tox = kills Jurkat cells in T. brucei MetRS counterscreen. shares compounds with TbMetRS inhib. Jurkat cells viability, ATP luminescence. inhibition, % at 8.3 µM. hit rate 12% among 1,400. AID 624413; in the data active means inhibition above about 15%;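 further: 0% = vehicle and 100% = reference inhibitor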
Tb MetRS inh FP = T. brucei MetRS inhibition, orthogonal assay. shares compounds with TbMetRS inhib. purified T. brucei MetRS, fluorescence polarization. inhibition, % at 11.9 µM. hit rate 44% among 1,400. AID 651607; in the data active means inhibition above about 17%;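 further: 0% = vehicle wells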
Active calls of the source: *.

For COc1ccc(Nc2nnc(SCC(=O)N(CC(C)C)C3CCS(=O)(=O)C3)s2)cc1 (stereo unspecified) the results were TbMetRS inhib 11*, TbMetRS confirm 29*, Jurkat tox 9 and Tb MetRS inh FP 18*.
Screening CN(C)S(=O)(=O)c1cccc(NC(=O)CSc2nc3ccccc3[nH]2)c1 returned Efflux pump inh 0, TbMetRS inhib 6.2*, IDE act -3, Yeast superoxide 99, HDAC3 inh 8, IDE cell inh 2, TbMetRS confirm 12*, Jurkat tox 12 and Tb MetRS inh FP 5.
`Cc1ccccc1-n1cc(-c2ccc(Br)cc2)nc1SCC(N)=O` gave Efflux pump inh 0, TbMetRS inhib 29*, Yeast superoxide 98, HDAC3 inh 4, IDE cell inh 0, TbMetRS confirm 39*, Jurkat tox 6 and Tb MetRS inh FP 23*.
`O=C(CN1CCCc2ccccc21)Nc1cccc(S(=O)(=O)N2CCOCC2)c1` gave TbMetRS inhib 6.7*, IDE act 3, TbMetRS confirm 12*, Jurkat tox 4 and Tb MetRS inh FP 12.
Screening Clc1ccc(Sc2cc(N3CCOCC3)nc(-c3ccccc3)n2)cc1 returned Efflux pump inh 0, TbMetRS inhib 0, IDE act 1, Yeast superoxide 107, HDAC3 inh 10 and IDE cell inh 1.
Screening COc1ccc(N2C(=O)CC(NNC(=O)c3cccnc3)C2=O)cc1 (stereo unspecified) returned Efflux pump inh 0, TbMetRS inhib 0, IDE act 1, Yeast superoxide 85, HDAC3 inh -7 and IDE cell inh -7.
For O=C(O)c1cccc(-n2c(/C=C/c3ccccc3)nc3ccccc3c2=O)c1 the results were Efflux pump inh 0, TbMetRS inhib 0, IDE act 2, Yeast superoxide 96, HDAC3 inh 11 and IDE cell inh 5.
Screening COC(=O)c1c(C)[nH]c(C(=O)C(C)OC(=O)C2CC2)c1C (stereo unspecified) returned Efflux pump inh 0, TbMetRS inhib 0, IDE act 2, Yeast superoxide 80, HDAC3 inh 9 and IDE cell inh -4.
`O=C(NCc1nc2ccccc2[nH]1)C1=C[C@H](c2coc3ccccc3c2=O)C[C@H](OCCCCO)O1` gave Efflux pump inh 0, TbMetRS inhib 17*, IDE act -1, Yeast superoxide 92, HDAC3 inh 1, IDE cell inh 4, TbMetRS confirm 53*, Jurkat tox -3 and Tb MetRS inh FP 18*.
COCCNC(=O)c1cc(-c2ccccc2)nn1CC1CC(c2cccnc2)=NO1 (stereo unspecified) was read as Efflux pump inh 0, TbMetRS inhib -1, IDE act 1, Yeast superoxide 99, HDAC3 inh -1 and IDE cell inh 1.
`CCOC(=O)Cn1ccc(O)c(Cc2ccc(Cl)cc2Cl)c1=O` gave Efflux pump inh 0, TbMetRS inhib 23*, IDE act 4, Yeast superoxide 82, HDAC3 inh 3, IDE cell inh -5, TbMetRS confirm 38*, Jurkat tox 5 and Tb MetRS inh FP 16.
Screening NS(=O)(=O)c1ccc(NC(=O)c2c(Cl)cccc2Cl)cc1 returned Efflux pump inh 0, TbMetRS inhib 0, IDE act 7, Yeast superoxide 89, HDAC3 inh 1 and IDE cell inh 7.
Screening CCOn1c(=O)c(-c2cccs2)[n+]([O-])c2ccccc21 returned Efflux pump inh 0, TbMetRS inhib 0, IDE act 3, Yeast superoxide 88, HDAC3 inh 4 and IDE cell inh 3.
Cc1cc(C(=O)NCc2ccccc2Cl)n(-c2ccccc2)n1 was read as Efflux pump inh 0, TbMetRS inhib -1, IDE act 6, Yeast superoxide 103, HDAC3 inh -3 and IDE cell inh 5.
Screening Cc1noc(C)c1S(=O)(=O)N(C)C[C@H]1Oc2c(NC(=O)Nc3ccc(C(F)(F)F)cc3)cccc2C(=O)N([C@H](C)CO)C[C@@H]1C returned Efflux pump inh 0, TbMetRS inhib 1, IDE act 3, Yeast superoxide 101, HDAC3 inh 15 and IDE cell inh 0.
